The text below walks through data of ChEMBL document CHEMBL1240415, “Design, synthesis and antimicrobial activities of some new quinoline derivatives carrying 1,2,3-triazole moiety” (2010).

Values after ≈ are worked out from the molar mass of the structure shown.

What all share (format): functional
One assay has as its system Klebsiella pneumoniae. The assay can be described thus: Antibacterial activity against recultured Klebsiella pneumoniae after 3 to 4 days by serial plate dilution method. To be noted: for MIC: Klebsiella pneumoniae. Put shortly: (§1)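 Serial dilutions in Mueller-Hinton broth in tubes, pH adjusted to 5.0 with phosphate buffer. Inoculated with a standardized bacterial suspension and incubated 16–18 h at 37 °C. MIC is the lowest concentration with no visible growth, tested over 6.25–100 µg/mL. Zones come from an agar well diffusion assay: compounds in DMSO are added to wells in seeded agar, DMSO control, triplicate plates, 37 °C for 3–4 days, inhibition zone diameter in mm.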

In the next assay the test system is Aspergillus fumigatus. The assay can be described thus: Antifungal activity against Aspergillus fumigatus NCIM 902 after 3 to 4 days by serial plate dilution method. To be noted: for MIC: Aspergillus fumigatus, NCIM 902. An outline of the steps:
(§2)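 Sabouraud agar made from peptone, glucose and agar in water, pH 5.7. Fungal spores suspended in normal saline and used to lawn the plates, which were dried 1 h at 37 °C. Wells punched and compounds added in DMSO, with a DMSO solvent control. Triplicate plates held at 37 °C for 3–4 days. Read-out is inhibition zone diameter.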

Assay [1] deals with Trichophyton mentagrophytes. The assay can be described thus: Antifungal activity against recultured Trichophyton mentagrophytes after 3 to 4 days by serial plate dilution method. To be noted: for MIC: Trichophyton mentagrophytes. Put shortly: as §2
A further assay relates to Staphylococcus aureus. Briefly: Antibacterial activity against Staphylococcus aureus ATTC 25923 after 3 to 4 days by serial plate dilution method. To be noted: for MIC: Staphylococcus aureus, ATTC 25923. An outline of the steps:
as §1

The next assay deals with Aspergillus flavus. The assay can be described thus: Antifungal activity against Aspergillus flavus NCIM 524 after 3 to 4 days by serial plate dilution method. To be noted: for MIC: Aspergillus flavus, NCIM 524. An outline of the steps:
as §2

Another assay concerns Pseudomonas aeruginosa. The assay can be described thus: Antibacterial activity against Pseudomonas aeruginosa ATCC 27853 after 3 to 4 days by serial plate dilution method. To be noted: for MIC: Pseudomonas aeruginosa, ATCC 27853. Put shortly: as §1
Another assay deals with Talaromyces marneffei. The assay can be described thus: Antifungal activity against recultured Penicillium marneffei after 3 to 4 days by serial plate dilution method. To be noted: for MIC: Talaromyces marneffei. Put shortly:
as §2

For the next assay, the system named is Escherichia coli. Briefly: Antibacterial activity against Escherichia coli ATTC 25922 after 3 to 4 days by serial plate dilution method. To be noted: for MIC: Escherichia coli, ATTC 25922. An outline of the steps: as §1
Another assay relates to Streptococcus pyogenes. Briefly: Antibacterial activity against Streptococcus pyogenes after 3 to 4 days by serial plate dilution method. To be noted: for MIC: Streptococcus pyogenes. Put shortly: as §1
Another assay has as its system Candida albicans. Briefly: Antifungal activity against Candida albicans after 3 to 4 days by serial plate dilution method. To be noted: for MIC: Candida albicans. An outline of the steps: as §2

In the case of `COc1ccc2nc(C)cc(-n3cc(CN4CCN(c5ccccc5)CC4)nn3)c2c1`, the “diameter of the inhibition zone (DIZ)” value in the assay with Klebsiella pneumoniae was determined as 12 mm; in the assay with Aspergillus fumigatus, 16 mm; in [1], 16 mm; in the assay with Staphylococcus aureus it was 10 mm; in the assay on Aspergillus flavus, 14 mm; in the assay on Pseudomonas aeruginosa it was 12 mm. Besides, the “diameter of the inhibition zone (DIZ)” value with Talaromyces marneffei was 16 mm; with Escherichia coli, 12 mm; in the assay on Streptococcus pyogenes, 10 mm; in the assay with Candida albicans, 12 mm. Moreover, the minimum inhibitory concentration (MIC) against Klebsiella pneumoniae came to 12.5 µg/mL (≈ 30.2 µM); against Aspergillus fumigatus, 6.25 µg/mL (≈ 15.1 µM); in assay [1], 6.25 µg/mL (≈ 15.1 µM); against Staphylococcus aureus, 6.25 µg/mL (≈ 15.1 µM); against Aspergillus flavus, 6.25 µg/mL (≈ 15.1 µM); in the assay on Pseudomonas aeruginosa, 12.5 µg/mL (≈ 30.2 µM). For the same compound, the minimum inhibitory concentration (MIC) against Talaromyces marneffei is 6.25 µg/mL (≈ 15.1 µM); against Escherichia coli, 12.5 µg/mL (≈ 30.2 µM); against Streptococcus pyogenes it was 12.5 µg/mL (≈ 30.2 µM); against Candida albicans, 6.25 µg/mL (≈ 15.1 µM).

In the case of `COc1ccc2nc(C)cc(-n3cc(CN4CCN(C(C)C)CC4)nn3)c2c1`, the “diameter of the inhibition zone (DIZ)” value with Klebsiella pneumoniae is on record as 16 mm; in the assay on Aspergillus fumigatus, 18 mm; in assay [1], 16 mm; with Staphylococcus aureus, 18 mm; with Aspergillus flavus, 16 mm; with Pseudomonas aeruginosa, 14 mm. Also, the “diameter of the inhibition zone (DIZ)” value with Talaromyces marneffei turned out to be 14 mm; in the assay on Escherichia coli it was 20 mm; with Streptococcus pyogenes, 16 mm; in the assay with Candida albicans, 14 mm. The MIC (with Klebsiella pneumoniae; against Aspergillus fumigatus; in assay [1]; against Staphylococcus aureus; in the assay with Aspergillus flavus; with Pseudomonas aeruginosa) was 6.25 µg/mL (≈ 16.4 µM) each time. Further, the MIC with Talaromyces marneffei, against Escherichia coli, with Streptococcus pyogenes and in the assay with Candida albicans was 6.25 µg/mL (≈ 16.4 µM) throughout.

As to `COc1ccc2nc(C)cc(-n3cc(CN4CCC(N5CCOCC5)CC4)nn3)c2c1`, the “diameter of the inhibition zone (DIZ)” value with Klebsiella pneumoniae is 11 mm; in the assay on Aspergillus fumigatus it was less than 10 mm; in assay [1] it was less than 10 mm; with Staphylococcus aureus, 10 mm; in the assay on Aspergillus flavus, 11 mm; in the assay on Pseudomonas aeruginosa, 10 mm. Further, the “diameter of the inhibition zone (DIZ)” value is reported as less than 10 mm in the assay with Talaromyces marneffei, 11 mm in the assay with Escherichia coli, 12 mm in the assay with Streptococcus pyogenes and less than 10 mm in the assay with Candida albicans. The MIC with Klebsiella pneumoniae came to 12.5 µg/mL (≈ 29.6 µM); in the assay with Aspergillus fumigatus, 50 µg/mL (≈ 118 µM); in [1] it was 50 µg/mL (≈ 118 µM); against Staphylococcus aureus, 12.5 µg/mL (≈ 29.6 µM); against Aspergillus flavus, 12.5 µg/mL (≈ 29.6 µM); in the assay on Pseudomonas aeruginosa, 12.5 µg/mL (≈ 29.6 µM). For the same compound, the MIC against Talaromyces marneffei turned out to be 50 µg/mL (≈ 118 µM); with Escherichia coli it was 12.5 µg/mL (≈ 29.6 µM); with Streptococcus pyogenes, 12.5 µg/mL (≈ 29.6 µM); in the assay with Candida albicans it was 50 µg/mL (≈ 118 µM).

With `COc1ccc2nc(C)cc(-n3cc(CN4CCN(c5ccc(C)cc5)CC4)nn3)c2c1`, the “diameter of the inhibition zone (DIZ)” value is listed as less than 10 mm in the assay with Klebsiella pneumoniae; 10 mm in the assay with Aspergillus fumigatus; 12 mm in [1]; less than 10 mm in the assay with Staphylococcus aureus; 12 mm with Aspergillus flavus; less than 10 mm in the assay on Pseudomonas aeruginosa. Moreover, the “diameter of the inhibition zone (DIZ)” value in the assay with Talaromyces marneffei was less than 10 mm; in the assay on Escherichia coli, less than 10 mm; with Streptococcus pyogenes, less than 10 mm; in the assay with Candida albicans it was 12 mm. Besides, the MIC in the assay on Klebsiella pneumoniae amounted to 50 µg/mL (≈ 117 µM); against Aspergillus fumigatus, 12.5 µg/mL (≈ 29.2 µM); in assay [1], 12.5 µg/mL (≈ 29.2 µM); in the assay with Staphylococcus aureus, 50 µg/mL (≈ 117 µM); against Aspergillus flavus, 12.5 µg/mL (≈ 29.2 µM); with Pseudomonas aeruginosa it was 50 µg/mL (≈ 117 µM). The minimal inhibitory concentration (MIC) was determined as 25 µg/mL (≈ 58.3 µM) with Talaromyces marneffei, 50 µg/mL (≈ 117 µM) in the assay on Escherichia coli, 50 µg/mL (≈ 117 µM) in the assay on Streptococcus pyogenes and 12.5 µg/mL (≈ 29.2 µM) against Candida albicans.

On to `CCN(CC)Cc1cn(-c2cc(C)nc3ccc(OC)cc23)nn1`, for which the “diameter of the inhibition zone (DIZ)” value worked out at 12 mm with Klebsiella pneumoniae; 10 mm in the assay on Aspergillus fumigatus; 10 mm in [1]; 12 mm in the assay with Staphylococcus aureus; 11 mm with Aspergillus flavus; 12 mm in the assay on Pseudomonas aeruginosa. Also, the “diameter of the inhibition zone (DIZ)” value is less than 10 mm in the assay on Talaromyces marneffei, 14 mm in the assay on Escherichia coli, 14 mm with Streptococcus pyogenes and 11 mm with Candida albicans. In addition, the minimum inhibitory concentration (MIC) came to 6.25 µg/mL (≈ 19.2 µM) with Klebsiella pneumoniae; 12.5 µg/mL (≈ 38.4 µM) in the assay on Aspergillus fumigatus; 12.5 µg/mL (≈ 38.4 µM) in assay [1]; 6.25 µg/mL (≈ 19.2 µM) with Staphylococcus aureus; 12.5 µg/mL (≈ 38.4 µM) in the assay on Aspergillus flavus; 6.25 µg/mL (≈ 19.2 µM) in the assay on Pseudomonas aeruginosa. Also, the MIC against Talaromyces marneffei was found to be 25 µg/mL (≈ 76.8 µM); in the assay on Escherichia coli, 6.25 µg/mL (≈ 19.2 µM); in the assay with Streptococcus pyogenes, 6.25 µg/mL (≈ 19.2 µM); against Candida albicans it was 12.5 µg/mL (≈ 38.4 µM).

With `COc1ccc(N2CCN(Cc3cn(-c4cc(C)nc5ccc(OC)cc45)nn3)CC2)c(C)c1`, the “diameter of the inhibition zone (DIZ)” value was 16 mm in the assay on Klebsiella pneumoniae; 16 mm in the assay with Aspergillus fumigatus; 14 mm in assay [1]; 14 mm in the assay with Staphylococcus aureus; 14 mm in the assay with Aspergillus flavus; 10 mm in the assay with Pseudomonas aeruginosa. Moreover, the “diameter of the inhibition zone (DIZ)” value stood at 14 mm in the assay on Talaromyces marneffei, 14 mm in the assay with Escherichia coli, 16 mm in the assay on Streptococcus pyogenes and 10 mm with Candida albicans. In addition, the MIC with Klebsiella pneumoniae was 6.25 µg/mL (≈ 13.6 µM); in the assay with Aspergillus fumigatus it was 6.25 µg/mL (≈ 13.6 µM); in [1] it was 6.25 µg/mL (≈ 13.6 µM); against Staphylococcus aureus, 12.5 µg/mL (≈ 27.3 µM); against Aspergillus flavus, 6.25 µg/mL (≈ 13.6 µM); against Pseudomonas aeruginosa, 12.5 µg/mL (≈ 27.3 µM). The minimal inhibitory concentration (MIC) in the assay with Talaromyces marneffei came out at 6.25 µg/mL (≈ 13.6 µM); in the assay with Escherichia coli, 12.5 µg/mL (≈ 27.3 µM); in the assay on Streptococcus pyogenes, 6.25 µg/mL (≈ 13.6 µM); against Candida albicans it was 6.25 µg/mL (≈ 13.6 µM).

For the compound `COc1ccc2nc(C)cc(-n3cc(CNCCCN(C)C)nn3)c2c1`, the “diameter of the inhibition zone (DIZ)” value worked out at 12 mm in the assay with Klebsiella pneumoniae; 16 mm in the assay on Aspergillus fumigatus; 12 mm in assay [1]; 14 mm in the assay on Staphylococcus aureus; 14 mm in the assay on Aspergillus flavus; 12 mm with Pseudomonas aeruginosa. Also, the “diameter of the inhibition zone (DIZ)” value was determined as 14 mm with Talaromyces marneffei, 10 mm in the assay on Escherichia coli, 14 mm in the assay with Streptococcus pyogenes and 14 mm in the assay on Candida albicans. Besides, the minimal inhibitory concentration (MIC) (in the assay on Klebsiella pneumoniae; in the assay on Aspergillus fumigatus; in [1]; in the assay on Staphylococcus aureus; with Aspergillus flavus; against Pseudomonas aeruginosa) was 6.25 µg/mL (≈ 17.6 µM) each time. The minimum inhibitory concentration (MIC) against Talaromyces marneffei, against Escherichia coli, with Streptococcus pyogenes and against Candida albicans was 6.25 µg/mL (≈ 17.6 µM) throughout.

`COc1ccc2nc(C)cc(-n3cc(CN(C)CCN(C)C)nn3)c2c1`: the “diameter of the inhibition zone (DIZ)” value is recorded as 14 mm in the assay on Klebsiella pneumoniae; 14 mm in the assay with Aspergillus fumigatus; 14 mm in assay [1]; 14 mm with Staphylococcus aureus; 16 mm in the assay on Aspergillus flavus; 14 mm in the assay on Pseudomonas aeruginosa. The “diameter of the inhibition zone (DIZ)” value worked out at 16 mm with Talaromyces marneffei, 14 mm in the assay on Escherichia coli, 16 mm in the assay with Streptococcus pyogenes and 12 mm in the assay with Candida albicans. The MIC (in the assay with Klebsiella pneumoniae; against Aspergillus fumigatus; in assay [1]; with Staphylococcus aureus; with Aspergillus flavus; in the assay with Pseudomonas aeruginosa) was 6.25 µg/mL (≈ 17.6 µM) throughout. The MIC with Talaromyces marneffei, with Escherichia coli, with Streptococcus pyogenes and in the assay with Candida albicans was 6.25 µg/mL (≈ 17.6 µM) throughout.
